Measurements as given in ChEMBL document CHEMBL1649139, “A novel gene, erm(41), confers inducible macrolide resistance to clinical isolates of Mycobacterium abscessus but is absent from Mycobacterium chelonae” (2009).
Converted amounts (≈) assume the structure as drawn.

Columns and labels:
Type in all cases: functional
[1] = test system: Mycobacteroides abscessus; assay: Antimicrobial activity against Mycobacterium abscessus isolate MC1028 at day 14 preincubated with 0.1 ug/ml for 3 days by broth microdilution method
Summary of the method: (§1)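 Clarithromycin MIC by CLSI-conforming broth microdilution. Before testing, cultures were preincubated for 3 days, either in medium alone or in clarithromycin or erythromycin (tested range 0.01–1 μg/ml). Preincubation ran for at least two generations, judged by turbidity increase. Plates were read on day 3 and on extended incubation at days 5 to 14.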

[2] = test system: Mycobacteroides abscessus; assay: Antimicrobial activity against Mycobacterium abscessus isolate MC879 at day 5 preincubated with 0.1 ug/ml erythromycin for 3 days by broth microdilution method
Summary of the method: (§2)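 Clinical M. abscessus isolates were preincubated for 3 days, either in medium alone or in clarithromycin or erythromycin at 0.01 to 1 μg/ml, allowing at least two generations of growth judged by turbidity. The clarithromycin MIC was then determined by CLSI-conforming broth microdilution, with plates read on day 3 and on extended incubation (days 5 to 14).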

[3] = test system: Mycobacteroides abscessus; assay: Antimicrobial activity against Mycobacterium abscessus isolate MC723 at day 5 by broth microdilution method; settings: isolate MC723, 120 h
Summary of the method: (§3)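 Clarithromycin MIC by broth microdilution following CLSI guidelines. Before testing, organisms were preincubated for 3 days in medium alone or in clarithromycin or erythromycin (0.01–1 μg/ml), long enough for at least two generations judged by turbidity increase. MICs were read on day 3 and again on extended incubation out to day 14.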

[4] = test system: Mycobacteroides abscessus; assay: Antimicrobial activity against Mycobacterium abscessus isolate MC1028 at day 7 by broth microdilution method; settings: isolate MC1028, 168 h; summary of the method: as §1
[5] = test system: Mycobacteroides abscessus; assay: Antimicrobial activity against Mycobacterium abscessus isolate MC724 at day 7 by broth microdilution method; settings: isolate MC724, 168 h; summary of the method: as §2
[6] = test system: Mycobacteroides abscessus; assay: Antimicrobial activity against Mycobacterium abscessus isolate MC724 at day 14 preincubated with 0.1 ug/ml erythromycin for 3 days by broth microdilution method; summary of the method: as §3
[7] = test system: Mycobacteroides abscessus; assay: Antimicrobial activity against Mycobacterium abscessus isolate MC1028 at day 9 preincubated with 0.1 ug/ml for 3 days by broth microdilution method; summary of the method: as §1
[8] = test system: Mycobacteroides abscessus; assay: Antimicrobial activity against Mycobacterium abscessus isolate MC719 at day 14 preincubated with 0.1 ug/ml for 3 days by broth microdilution method; summary of the method: as §3
[9] = test system: Mycobacteroides abscessus; assay: Antimicrobial activity against Mycobacterium abscessus isolate MAB30 at day 5 preincubated with 0.1 ug/ml erythromycin for 3 days by broth microdilution method; summary of the method: as §1
[10] = test system: Mycobacteroides abscessus; assay: Antimicrobial activity against Mycobacterium abscessus isolate MC1028 at day 5 preincubated with 0.1 ug/ml erythromycin for 3 days by broth microdilution method; summary of the method: as §1
[11] = test system: Mycobacteroides abscessus; assay: Antimicrobial activity against Mycobacterium abscessus isolate MC724 at day 9 preincubated with 0.1 ug/ml for 3 days by broth microdilution method
Summary of the method: (§4)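 To test inducible resistance, cultures were preincubated for 3 days in clarithromycin or erythromycin, within 0.01–1 μg/ml. The period was set so cultures passed at least two generations, judged by turbidity increase. Clarithromycin MIC was then determined by CLSI-conforming broth microdilution and read on the stated day, from day 3 up to 14.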

[12] = test system: Mycobacteroides abscessus; assay: Antimicrobial activity against Mycobacterium abscessus isolate MC958 at day 3 preincubated with 0.1 ug/ml erythromycin for 3 days by broth microdilution method; summary of the method: as §4
[13] = test system: Mycobacteroides abscessus; assay: Antimicrobial activity against Mycobacterium abscessus isolate MC1082 at day 5 by broth microdilution method; settings: isolate MC1082, 120 h; summary of the method: as §1
[14] = test system: Mycobacteroides abscessus; assay: Antimicrobial activity against Mycobacterium abscessus isolate MAB30 at day 14 preincubated with 0.1 ug/ml erythromycin for 3 days by broth microdilution method; summary of the method: as §1
[15] = test system: Mycobacteroides abscessus; assay: Antimicrobial activity against Mycobacterium abscessus isolate MC719 at day 5 by broth microdilution method; settings: isolate MC719, 120 h; summary of the method: as §3
[16] = test system: Mycobacteroides abscessus; assay: Antimicrobial activity against Mycobacterium abscessus isolate MC958 at day 3 preincubated with 0.1 ug/ml for 3 days by broth microdilution method; summary of the method: as §4
[17] = test system: Mycobacteroides abscessus; assay: Antimicrobial activity against Mycobacterium abscessus isolate MC724 at day 14 preincubated with 0.1 ug/ml for 3 days by broth microdilution method; summary of the method: as §3
[18] = test system: Mycobacteroides abscessus; assay: Antimicrobial activity against Mycobacterium abscessus isolate MC879 at day 14 preincubated with 0.1 ug/ml erythromycin for 3 days by broth microdilution method; summary of the method: as §4
[19] = test system: Mycobacteroides abscessus; assay: Antimicrobial activity against Mycobacterium abscessus isolate MC879 at day 5 preincubated with 0.1 ug/ml for 3 days by broth microdilution method; summary of the method: as §4
[20] = test system: Mycobacteroides abscessus; assay: Antimicrobial activity against Mycobacterium abscessus isolate MC1448 at day 5 preincubated with 0.1 ug/ml for 3 days by broth microdilution method; summary of the method: as §3
[21] = test system: Mycobacteroides abscessus; assay: Antimicrobial activity against Mycobacterium abscessus isolate MC958 at day 5 preincubated with 0.1 ug/ml for 3 days by broth microdilution method; summary of the method: as §2
[22] = test system: Mycobacteroides abscessus; assay: Antimicrobial activity against Mycobacterium abscessus isolate MC879-2 at day 14 preincubated with 0.1 ug/ml erythromycin for 3 days by broth microdilution method
[23] = test system: Mycobacteroides abscessus; assay: Antimicrobial activity against Mycobacterium abscessus isolate MC723 at day 7 preincubated with 0.1 ug/ml for 3 days by broth microdilution method; summary of the method: as §3
[24] = test system: Mycobacteroides abscessus; assay: Antimicrobial activity against Mycobacterium abscessus isolate MAB30 at day 14 by broth microdilution method; settings: isolate MAB30, 336 h; summary of the method: as §1
[25] = test system: Mycobacteroides abscessus; assay: Antimicrobial activity against Mycobacterium abscessus isolate MC720 at day 9 by broth microdilution method; settings: isolate MC720, 216 h; summary of the method: as §3
[26] = test system: Mycobacteroides abscessus; assay: Antimicrobial activity against Mycobacterium abscessus isolate MC879 at day 7 preincubated with 0.1 ug/ml erythromycin for 3 days by broth microdilution method; summary of the method: as §4
[27] = test system: Mycobacteroides abscessus; assay: Antimicrobial activity against Mycobacterium abscessus isolate MC879 on day 10 by broth microdilution method; settings: isolate MC879, 240 h
[28] = test system: Mycobacteroides abscessus; assay: Antimicrobial activity against Mycobacterium abscessus isolate MAB30 at day 7 by broth microdilution method; settings: isolate MAB30, 168 h; summary of the method: as §1
[29] = test system: Mycobacteroides abscessus; assay: Antimicrobial activity against Mycobacterium abscessus isolate MC720 at day 3 by broth microdilution method; settings: isolate MC720, 72 h; summary of the method: as §3
[30] = test system: Mycobacteroides abscessus; assay: Antimicrobial activity against Mycobacterium abscessus isolate MC720 at day 5 preincubated with 0.1 ug/ml erythromycin for 3 days by broth microdilution method; summary of the method: as §2
[31] = test system: Mycobacteroides abscessus; assay: Antimicrobial activity against Mycobacterium abscessus isolate MC879-2 at day 5 preincubated with 0.1 ug/ml erythromycin for 3 days by broth microdilution method
[32] = test system: Mycobacteroides abscessus; assay: Antimicrobial activity against Mycobacterium abscessus isolate MAB30 at day 5 preincubated with 0.1 ug/ml for 3 days by broth microdilution method; summary of the method: as §1
[33] = test system: Mycobacteroides abscessus; assay: Antimicrobial activity against Mycobacterium abscessus isolate MC720 at day 7 preincubated with 0.1 ug/ml for 3 days by broth microdilution method; summary of the method: as §3
[34] = test system: Mycobacteroides abscessus; assay: Antimicrobial activity against Mycobacterium abscessus isolate MC1028 at day 3 preincubated with 0.1 ug/ml erythromycin for 3 days by broth microdilution method; summary of the method: as §1
[35] = test system: Mycobacteroides abscessus; assay: Antimicrobial activity against Mycobacterium abscessus isolate MC1448 at day 14 preincubated with 0.1 ug/ml erythromycin for 3 days by broth microdilution method; summary of the method: as §1
[36] = test system: Mycobacteroides abscessus; assay: Antimicrobial activity against Mycobacterium abscessus isolate MC719 at day 3 by broth microdilution method; settings: isolate MC719, 72 h; summary of the method: as §3
[37] = test system: Mycobacteroides abscessus; assay: Antimicrobial activity against Mycobacterium abscessus isolate MC879-2 at day 14 by broth microdilution method; settings: isolate MC879-2, 336 h

CC[C@H]1OC(=O)[C@H](C)[C@@H](O[C@H]2C[C@@](C)(OC)[C@@H](O)[C@H](C)O2)[C@H](C)[C@@H](O[C@@H]2O[C@H](C)C[C@H](N(C)C)[C@H]2O)[C@](C)(OC)C[C@@H](C)C(=O)[C@H](C)[C@@H](O)[C@]1(C)O [CLARITHROMYCIN]
MIC [1]: ≤ 0.5 µg/mL
MIC [2]: 4 µg/mL
MIC [3]: 1 µg/mL (≈ 1.34 µM)
MIC [4]: ≤ 0.5 µg/mL
MIC [5]: 8 µg/mL (≈ 10.7 µM)
MIC [6]: > 32 µg/mL
MIC [7]: ≤ 0.5 µg/mL
MIC [8]: > 32 µg/mL
MIC [9]: ≤ 0.5 µg/mL
MIC [10]: ≤ 0.5 µg/mL
MIC [11]: > 32 µg/mL
MIC [12]: ≤ 0.5 µg/mL
MIC [13]: ≤ 0.5 µg/mL
MIC [14]: ≤ 0.5 µg/mL
MIC [15]: 1 µg/mL (≈ 1.34 µM)
MIC [16]: ≤ 0.5 µg/mL
MIC [17]: > 32 µg/mL
MIC [18]: > 32 µg/mL
MIC [19]: 4 µg/mL (≈ 5.35 µM)
MIC [20]: > 32 µg/mL
MIC [21]: 4 µg/mL (≈ 5.35 µM)
MIC [22]: > 32 µg/mL
MIC [23]: > 32 µg/mL
MIC [24]: ≤ 0.5 µg/mL
MIC [25]: > 32 µg/mL
MIC [26]: > 32 µg/mL
MIC [27]: 32 µg/mL (≈ 42.8 µM)
MIC [28]: ≤ 0.5 µg/mL
MIC [29]: ≤ 0.5 µg/mL
MIC [30]: 4 µg/mL
MIC [31]: > 32 µg/mL
MIC [32]: ≤ 0.5 µg/mL
MIC [33]: > 32 µg/mL
MIC [34]: ≤ 0.5 µg/mL
MIC [35]: > 32 µg/mL
MIC [36]: ≤ 0.5 µg/mL
MIC [37]: > 32 µg/mL
